# Measurements gathered from unrelated publications.
# Compare with care: the assays were run in different laboratories.
Structure (SMILES),system,setting,endpoint,result
CC(C)NCC(O)COc1cccc2ccccc12 (stereo not drawn),PAMPA,"40 µM, 5 h, pH 7.4",Papp,14.3 ×10⁻⁶ cm/s
CC(C)C[C@@H]1NC(=O)[C@H](C)NC(=O)[C@H](Cc2ccccc2)NCC2=CC=C(CN(C)C1=O)O2,PAMPA,"100 µM, 17 h, pH 6.4",Papp,1.9 ×10⁻⁶ cm/s
Cc1c(C(=O)O)ccc2c3n(nc12)[C@@H]1[C@H](C3)N(CC2CC2)[C@@]2(C(=O)Nc3cc(Cl)ccc32)[C@H]1c1cccc(Cl)c1F,"female minipig, plasma","oral, 2 mg/kg",Cmax,900 nM
CC(C)Cc1ccc(C(C)C(=O)O)cc1 (stereo not drawn),PAMPA-BBB,pH 7.4,Papp,11.6 ×10⁻⁶ cm/s
CCCCCCCc1[nH]c2ccccc2c(=O)c1O,PAMPA,"40 µM, 5 h, pH 7.4",Papp,1.2 to 4 ×10⁻⁶ cm/s
O=[N+]([O-])c1ccc2c(c1)S(=O)(=O)C=C2,PAMPA-BBB,pH 7.4,Papp,3.98 ×10⁻⁶ cm/s
CC(C)C[C@@H]1NC(=O)CN(C)C(=O)[C@H](Cc2ccccc2)NCC2=CC=C(CNC1=O)O2,PAMPA,"100 µM, 17 h, pH 6.4",Papp,1.3 ×10⁻⁶ cm/s
N#C[C@@]12C[C@@H]1[C@@H](n1cnc3c(N[C@@H](C4CCC4)C4CC4)nc(I)nc31)[C@H](O)[C@@H]2O,"male Wistar rat, plasma","oral, 10 mg/kg",AUC(0-inf),349 ng·h/mL
O=C1CC[C@H](N2Cc3cc(N4CCN(CC5CCN(c6ccc([C@@H]7c8ccc(O)cc8CC[C@@H]7c7ccccc7)cc6)CC5)CC4)ccc3C2=O)C(=O)N1,"female Sprague-Dawley rat, plasma","intravenous, 5 mg/kg, fed",AUC(0-inf),11600 ng·h/mL
